Measurements: ChEMBL document CHEMBL5257094, “Synthesis and analysis of novel catecholic ligands as inhibitors of catechol-O-methyltransferase” (Bioorg Med Chem Lett, 2023)
Calls of active or inactive are those of the source. The rule behind the calls is not given here.

Experiments:
[1] = Stability of compound in phosphate buffer at 7.4 assessed as drug degradation incubated for 1 hr by HPLC analysis; type: physicochemical; conditions: for Stability: buffer, pH 7.4, 1 h; for degraded at 1 h: phosphate buffer, pH 7.4, read-out: Drug degradation
In short: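 Compounds were incubated at assay conditions, 37 °C in phosphate buffer at pH 7.4, for 1 hour. Degradation was then assessed by HPLC analysis.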

[2] = target: T1, Catechol O-methyltransferase (Homo sapiens) (UniProt P21964); test: Inhibition of S-COMT (unknown origin) assessed as scopoletin formation by measuring fluorescence using 6,7-dihydroxycoumarin as substrate at 100 uM and measured for 60 mins by fluorescence based microplate reader assay
T1 sequence (whole entry): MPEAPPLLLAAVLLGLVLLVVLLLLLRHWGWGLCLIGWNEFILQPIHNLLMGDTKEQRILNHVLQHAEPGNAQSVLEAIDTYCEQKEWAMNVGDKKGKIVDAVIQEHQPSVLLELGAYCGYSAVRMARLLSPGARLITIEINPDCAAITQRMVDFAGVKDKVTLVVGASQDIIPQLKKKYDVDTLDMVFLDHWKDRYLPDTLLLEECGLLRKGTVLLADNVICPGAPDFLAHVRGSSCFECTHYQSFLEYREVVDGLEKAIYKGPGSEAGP
In short: (§1)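 Soluble COMT (S-COMT) activity was run at 37 °C and pH 7.4. The substrate was aesculetin (6,7-dihydroxycoumarin) at 6 μM, which methylation converts to fluorescent scopoletin. Fluorescence was read over 60 min. Test catechols were added at 10 μM or 100 μM. Each was assayed at least in triplicate, and the signal was normalized to the no-inhibitor aesculetin fluorescence.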

[3] = target: T1, Catechol O-methyltransferase (Homo sapiens); test: Inhibition of S-COMT (unknown origin) assessed as scopoletin formation by measuring fluorescence using 6,7-dihydroxycoumarin as substrate at 10 uM and measured for 60 mins by fluorescence based microplate reader assay; in short: as §1
[4] = Dissociation constant, pKa of compound pH 3.01 to 12.36 at 0.2 mM by spectroscopic analysis; type: physicochemical
In short: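 Five-buffer series in which CHES replaced Borax over pH 8.2–10.8, with KCl buffers added to widen the range. Compound dissolved in each buffer across pH 3.01–12.36 to a final 0.2 mM. Absorbance was read, normalized, and fitted to give the first and, where determinable, second catechol hydroxyl pKa.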

SMILES	Stability [1]	inhibition [2]	inhibition [3]	pKa at 200 µM [4]	degraded at 1 h [1]
N#CCCc1ccc(O)c(O)c1	Unstable	Active	inactive		
N#Cc1ccc(O)c(O)c1	Stable	Active	inactive	7.45	
N#CCc1cc(O)c(O)cc1[N+](=O)[O-]		Active	Active	6.23	< 5%
NCCc1cc(O)c(O)cc1Br	Stable	inactive	inactive		
NCCc1cc(O)c(O)cc1C(=O)O	Stable	inactive	inactive		
N#Cc1cc(O)c(O)cc1CCN	Stable	30%	inactive		
NCCc1cc(O)c(O)cc1O [OXIDOPAMINE]		Active	inactive		> 40%
NCCc1cc(O)c(O)cc1[N+](=O)[O-]	Stable	50%	inactive	6.33	
Oc1cc2c(cc1O)CNCC2	Unstable	inactive	inactive		
N#CCc1ccc(O)c(O)c1	Stable	Active	inactive	9.6	
N#CCCc1cc(O)c(O)cc1[N+](=O)[O-]	Stable	Active	inactive		
NCCc1ccc(O)c(O)c1 [DOPAMINE]	Stable			8.66	
